Test results taken from ChEMBL document CHEMBL3414559, “Novel C-4 heteroaryl 13-cis-retinamide Mnk/AR degrading agents inhibit cell proliferation and migration and induce apoptosis in human breast and prostate cancer cells and suppress growth of MDA-MB-231 human breast and CWR22Rv1 human prostate tumor xenografts in mice” (J Med Chem, 2015).
Calls of active or inactive are those of the source. The calls are words filed in the database; no cut-off is given here.

Key:
CWR22R [1] = assay: Antitumor activity against human CWR22Rv1 cells xenografted in SCID mouse assessed as reduction in Bcl2 protein expression at 20 mg/kg, ip dosed once daily for 5 days per week for 28 days by SDS-PAGE and Western blotting method; assay type: functional, organism-based; parameters: dose 20 mg/kg
Procedure, shortened: (§1)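 CWR22Rv1 cells (1 × 10⁶) implanted subcutaneously in male SCID mice, castrated; at ~100 mm³ tumors, randomized (n = 6/group) to vehicle (40% β-cyclodextrin in ddH₂O) or drug ip in same vehicle once daily, 5 days/week for 28 days. Tumor lysates made in RIPA buffer, 50 μg protein from pooled samples (n = 6) on 10% SDS–PAGE, immunoblotted; GAPDH as loading control.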

MCF7 [2] = assay: Growth inhibition of human MCF7 cells by MTT assay; assay type: functional
Procedure, shortened: (§2)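 Cells grown in RPMI 1640 with 10% FBS, plated at 2500 cells/well, treated across a dose range; growth read by MTT. GI50 taken from dose–response curves by nonlinear regression, at least three independent experiments.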

LNCaP [3] = assay: Growth inhibition of human LNCAP cells by MTT assay; assay type: functional; procedure, shortened: as §2
MCF7 [4] = assay: Reduction in Mnk1 protein expression in human MCF7 cells at 0.63 uM to 20 uM after 24 hrs by SDS-PAGE and Western blotting method; assay type: functional, cell-based
Procedure, shortened: (§3)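 Breast cancer cells in RPMI 1640 with 10% FBS treated 24 h at indicated concentrations, DMSO vehicle control; equal protein loaded on SDS–PAGE and immunoblotted for Mnk1, Mnk2, peIF4E, eIF4E and cleaved PARP; blots reprobed for GAPDH as loading control.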

MDA-MB-231 [5] = assay: Reduction in Mnk2 protein expression in human MDA-MB-231 cells at 0.63 uM to 20 uM after 24 hrs by SDS-PAGE and Western blotting method; assay type: functional, cell-based; procedure, shortened: as §3
MDA-MB-231 [6] = assay: Reduction in peIF4E protein expression in human MDA-MB-231 cells at 0.63 uM to 20 uM after 24 hrs by SDS-PAGE and Western blotting method; assay type: functional, cell-based
Procedure, shortened: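 MCF-7, MDA-MB-231 and MDA-MB-468 cells, kept in RPMI 1640 with 10% FBS, were exposed for 24 h to a range of concentrations, with DMSO vehicle controls. Equal protein from lysates was separated by SDS–PAGE and probed for Mnk1, Mnk2, peIF4E, eIF4E and cPARP. GAPDH reprobing served as loading control.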

MDA-MB-468 [7] = assay: Effect on total eIF4E protein expression in human MDA-MB-468 cells at 0.63 uM to 20 uM after 24 hrs by SDS-PAGE and Western blotting method; assay type: functional, cell-based; procedure, shortened: as §3
MDA-MB-231 [8] = assay: Effect on total eIF4E protein expression in human MDA-MB-231 cells at 0.63 uM to 20 uM after 24 hrs by SDS-PAGE and Western blotting method; assay type: functional, cell-based; procedure, shortened: as §3
MDA-MB-468 [9] = assay: Induction of apoptosis in human MDA-MB-468 cells assessed as increase in c-PARP formation at 0.63 uM to 20 uM after 24 hrs by SDS-PAGE and Western blotting method; assay type: functional, cell-based; procedure, shortened: as §3
MCF7 [10] = assay: Induction of apoptosis in human MCF7 cells assessed as increase in c-PARP formation at 0.63 uM to 20 uM after 24 hrs by SDS-PAGE and Western blotting method; assay type: functional, cell-based; procedure, shortened: as §3
MDA-MB-231 [11] = assay: Induction of apoptosis in human MDA-MB-231 cells assessed as increase in c-PARP formation at 0.63 uM to 20 uM after 24 hrs by SDS-PAGE and Western blotting method; assay type: functional, cell-based; procedure, shortened: as §3
MDA-MB-231 [12] = assay: Antitumor activity against human MDA-MB-231 cells xenografted in SCID mouse assessed as tumor growth at 20 mg/kg, ip dosed once daily for 5 days per week for 28 days; assay type: functional; conditions: route intraperitoneal, in the assay text read “athymic nude mouse” for “SCID mouse”
Procedure, shortened: (§4)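 Athymic nude female mice with subcutaneous MDA-MB-231 tumors (10 × 10⁶ cells; ~100 mm³ at randomization, n = 6/group) dosed ip once daily, 5 days/week for 28 days, in 40% β-cyclodextrin/ddH₂O; vehicle controls. %T/C computed as median tumor volume treated vs control at day 28 × 100. Body weight monitored.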

MDA-MB-231 [13] = assay: Antitumor activity against human MDA-MB-231 cells xenografted in SCID mouse assessed as inhibition of tumor growth at 20 mg/kg, ip dosed once daily for 5 days per week for 28 days; assay type: functional; conditions: MDA-MB-231, ip, in the assay text read “athymic nude mouse” for “SCID mouse”, route intraperitoneal, read-out: TGI; procedure, shortened: as §4
LNCaP [14] = assay: Reduction in fAR protein expression in human LNCAP cells at 0.6 uM to 20 uM after 24 hrs by SDS-PAGE and Western blotting method; assay type: functional, cell-based
Procedure, shortened: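 LNCaP cells were treated for 24 h across 0.6–20 μM, with vehicle (DMSO) controls. Equal protein from lysates was run on SDS–PAGE and immunoblotted for fAR, Mnk1/2, peIF4E, cyclin D1 and cleaved PARP. Blots were reprobed for β-actin as loading control.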

LNCaP [15] = assay: Effect on total eIF4E protein expression in human LNCAP cells at 0.6 uM to 20 uM after 24 hrs by SDS-PAGE and Western blotting method; assay type: functional, cell-based
PC-3 = assay: Inhibition of cell migration of human PC3 cells at 5 uM after 24 hrs by wound healing assay; assay type: functional, cell-based
Procedure, shortened: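 Cells (5 × 10⁵ per well) grown to confluence, monolayer scratched at time zero, then exposed to 5 μM for 24 h; initial and final wounds photographed at 100×.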

CWR22R [16] = assay: Antitumor activity against human CWR22Rv1 cells xenografted in SCID mouse assessed as reduction in AR-V7 protein expression at 20 mg/kg, ip dosed once daily for 5 days per week for 28 days by SDS-PAGE and Western blotting method; assay type: functional, organism-based; parameters: dose 20 mg/kg; procedure, shortened: as §1
Mus musculus = assay: Toxicity in human MDA-MB-231 cells xenografted athymic nude mouse assessed as effect on body weight at 20 mg/kg, ip dosed once daily for 5 days per week for 28 days; conditions: in vivo
MDA-MB-231 [17] = assay: Antitumor activity against human MDA-MB-231 cells xenografted in nude mouse assessed as increase in Bax protein expression at 20 mg/kg, ip dosed once daily for 5 days per week for 28 days by SDS-PAGE and Western blotting method
MDA-MB-231 [18] = assay: Antitumor activity against human MDA-MB-231 cells xenografted in nude mouse assessed as reduction in Bcl2 protein expression at 20 mg/kg, ip dosed once daily for 5 days per week for 28 days by SDS-PAGE and Western blotting method
MDA-MB-231 [19] = assay: Antitumor activity against human MDA-MB-231 cells xenografted in nude mouse assessed as reduction in peIF4E protein expression at 20 mg/kg, ip dosed once daily for 5 days per week for 28 days by SDS-PAGE and Western blotting method
MDA-MB-231 [20] = assay: Antitumor activity against human MDA-MB-231 cells xenografted in nude mouse assessed as reduction in cyclin D1 protein expression at 20 mg/kg, ip dosed once daily for 5 days per week for 28 days by SDS-PAGE and Western blotting method

Compound	GI50 (MCF7 [2])	GI50 (LNCaP [3])	inhibition (MCF7 [4])	inhibition (MDA-MB-231 [5])	inhibition (MDA-MB-231 [6])	Activity (MDA-MB-468 [7])	Activity (MDA-MB-231 [8])	Activity (MDA-MB-468 [9])	Activity (MCF7 [10])	Activity (MDA-MB-231 [11])	T/C (MDA-MB-231 [12])	inhibition in vivo at 20 mg/kg (MDA-MB-231 [13])	inhibition (LNCaP [14])	Activity (LNCaP [15])	inhibition (PC-3)	Activity (Mus musculus)	Activity (MDA-MB-231 [17])	Activity (MDA-MB-231 [18])	Activity (MDA-MB-231 [19])	Activity (MDA-MB-231 [20])	further results
CC1=C(/C=C/C(C)=C/C=C/C(C)=C\C(=O)Nc2cccc(F)c2)C(C)(C)CCC1n1ccnc1 (configuration not stated)	5490 nM	2690 nM	Dose-dependent effect	Dose-dependent effect	Dose-dependent effect	inactive	inactive	Dose-dependent effect	Dose-dependent effect	Dose-dependent effect	14.6%	85.4%	Dose-dependent effect	inactive	Active	Non-toxic	Active	Active	Active	Active	Activity (CWR22R [1]): Active; Activity (CWR22R [16]): Active
CC1=C(/C=C/C(C)=C/C=C/C(C)=C\C(=O)NCc2ccc(O)cc2)C(C)(C)CCC1n1ccnc1 (configuration not stated)	160 nM	1690 nM	Dose-dependent effect	Dose-dependent effect	Dose-dependent effect	inactive	inactive	Dose-dependent effect	Dose-dependent effect	Dose-dependent effect	14.6%	85.4%	Dose-dependent effect	inactive	Active	Non-toxic	Active	Active	Active	Active	–
